Source: ChEMBL document CHEMBL4265908, “Structure-activity and structure-property relationships of novel Nrf2 activators with a 1,2,4-oxadiazole core and their therapeutic effects on acetaminophen (APAP)-induced acute liver injury” (Eur J Med Chem, 2018)
Activity calls are given as the source filed them. The calls are words filed in the database; no cut-off is given here.

What was measured:
Format in all cases: cell-based
[1] = target: T1, Nuclear factor erythroid 2-related factor 2 (Homo sapiens) (UniProt Q16236); assay: Activation of Nrf2 in human HepG2-ARE-C8 cells assessed as induction of ARE-mediated luciferase activity at 0.1 uM after 24 hrs by luciferase reporter gene assay relative to control
T1 sequence (whole entry): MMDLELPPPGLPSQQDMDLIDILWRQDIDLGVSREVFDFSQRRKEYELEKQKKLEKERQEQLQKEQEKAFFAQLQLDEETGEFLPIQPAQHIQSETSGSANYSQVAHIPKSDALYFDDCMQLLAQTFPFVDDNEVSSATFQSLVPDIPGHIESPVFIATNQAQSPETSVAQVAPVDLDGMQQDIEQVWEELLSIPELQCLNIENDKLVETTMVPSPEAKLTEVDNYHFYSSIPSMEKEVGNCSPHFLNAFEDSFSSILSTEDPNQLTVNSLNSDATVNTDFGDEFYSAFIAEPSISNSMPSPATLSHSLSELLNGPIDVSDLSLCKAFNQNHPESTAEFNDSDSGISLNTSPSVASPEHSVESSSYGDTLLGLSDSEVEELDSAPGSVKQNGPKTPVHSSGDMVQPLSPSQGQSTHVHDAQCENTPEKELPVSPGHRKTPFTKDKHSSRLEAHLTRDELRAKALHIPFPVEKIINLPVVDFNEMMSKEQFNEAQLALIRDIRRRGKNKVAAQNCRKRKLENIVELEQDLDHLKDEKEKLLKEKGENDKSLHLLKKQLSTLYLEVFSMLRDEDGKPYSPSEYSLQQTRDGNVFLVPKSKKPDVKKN
Method in brief: (§1)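 HepG2-ARE-C8 cells stably carrying ARE-luciferase, grown in DMEM with 10% FBS at 37 °C and 5% CO2. Seeded at 5 × 10^4 cells/well, left overnight, then given compound diluted from a 10 mM DMSO stock for 24 h. Cells lysed and luciferase read as RLU. Inductivity = (RLUtest − RLUblank)/(RLUcontrol − RLUblank), with DMSO as control. Mean ± SEM of three experiments.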

[2] = target: T1, Nuclear factor erythroid 2-related factor 2 (Homo sapiens); assay: Activation of Nrf2 in human HepG2-ARE-C8 cells assessed as induction of ARE-mediated luciferase activity at 0.01 uM after 24 hrs by luciferase reporter gene assay relative to control; method in brief: as §1
[3] = target: T1, Nuclear factor erythroid 2-related factor 2 (Homo sapiens); assay: Activation of Nrf2 in human LO2 cells assessed as increase in GCLC mRNA expression level by qRT-PCR analysis
Method in brief: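 LO2 cells in DMEM with 10% FBS were exposed to 0, 2.5, 5, 10, 20 or 40 μM compound for 12 h. Transcripts measured by qRT-PCR: 40 cycles of 95 °C for 5 s and 60 °C for 30 s. Normalized to GAPDH and expressed as fold over the untreated control. Mean ± SD, n = 3.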

[4] = target: T1, Nuclear factor erythroid 2-related factor 2 (Homo sapiens); assay: Activation of Nrf2 in human LO2 cells cotreated with Nrf2 siRNA assessed as increase in GCLM mRNA expression level at 20 uM by qRT-PCR analysis
Method in brief: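 LO2 cells plated at 7 × 10^5 per 60 mm dish and transfected with 50 nM Nrf2 siRNA (scrambled siRNA as control). After 24 h, fresh medium was added and cells grown a further 48 h. Then 20 μM compound for 12 h. Nrf2, NQO1, GCLM and HO-1 mRNA measured by qRT-PCR, normalized to GAPDH, as fold over control.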

For `Cc1ccc(-c2noc(-c3ccc(F)c(F)c3)n2)cn1`, the Activity [1] was 3.46, the Activity [2] was 2.75 and the Activity [3] was “Dose-dependent effect”. For the same molecule, the Activity [4] was “Active”.
